Laboratory results taken from ChEMBL document CHEMBL1121965, “Nonsteroidal estrogens: synthesis and estrogen receptor binding affinity of derivatives of (3R*,4S*)-3,4-bis(4-hydroxyphenyl)hexane (hexestrol) and (2R*,3S*)-2,3-bis(4-hydroxyphenyl)pentane (norhexestrol) functionalized on the side chain” (J Med Chem, 1982).

These molecules were tested against Estrogen receptor (Ovis aries) (UniProt P49885+Q9TU15) (assay: The ratio of association constant for estrogen receptor using [3H]estradiol as a tracer, relative to estradiol).
Format: protein assay
In short: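 Competitive binding: lamb uterine cytosol supplied estrogen receptor, [3H]estradiol served as tracer, and free tracer was removed from bound by charcoal-dextran adsorption. Relative association constants were expressed against estradiol set at 100.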

SMILES | RAC
CC[C@H](c1ccc(O)cc1)[C@@H](CBr)c1ccc(O)cc1 | 150
CCC(c1ccc(O)cc1)C(CCI)c1ccc(O)cc1 (centres undefined) | 60
CC[C@H](c1ccc(O)cc1)[C@@H](C(N)=O)c1ccc(O)cc1 | 0.2
CC[C@H](c1ccc(O)cc1)[C@@H](CF)c1ccc(O)cc1 | 129
CCC(c1ccc(O)cc1)C(CCBr)c1ccc(O)cc1 (centres undefined) | 71
CC[C@H](c1ccc(O)cc1)[C@@H](C(=O)C[N+]#N)c1ccc(O)cc1 | 10.9
CC[C@H](c1ccc(O)cc1)[C@@H](CI)c1ccc(O)cc1 | 127
CC[C@H](c1ccc(O)cc1)[C@@H](C)c1ccc(O)cc1 | 137
CC[C@H](c1ccc(O)cc1)[C@@H](C(C)=O)c1ccc(O)cc1 | 58
CCC(c1ccc(O)cc1)C(C(=O)OC)c1ccc(O)cc1 (centres undefined) | 70
CCC(c1ccc(O)cc1)C(CCF)c1ccc(O)cc1 (centres undefined) | 129

The next lines start with the values.

RAC | SMILES
0.29 | CCCCCNC(=O)[C@@H](c1ccc(O)cc1)[C@H](CC)c1ccc(O)cc1
0.09 | CC[C@H](c1ccc(O)cc1)[C@@H](CC(N)=O)c1ccc(O)cc1
2.8 | CC[C@H](c1ccc(O)cc1)[C@@H](CC(=O)C[N+]#N)c1ccc(O)cc1
300 | CC[C@H](c1ccc(O)cc1)[C@@H](CC)c1ccc(O)cc1
21 | CC[C@H](c1ccc(O)cc1)[C@@H](CC(C)=O)c1ccc(O)cc1
61 | CCCCCOC(=O)C(c1ccc(O)cc1)C(CC)c1ccc(O)cc1 (centres undefined)
15 | CCC(c1ccc(O)cc1)C(CCO)c1ccc(O)cc1 (centres undefined)
3.8 | CCCCCOC(=O)CC(c1ccc(O)cc1)C(CC)c1ccc(O)cc1 (centres undefined)
19 | CC[C@H](c1ccc(O)cc1)[C@@H](CC(=O)OC)c1ccc(O)cc1
8.9 | CC[C@H](c1ccc(O)cc1)[C@@H](CO)c1ccc(O)cc1
0.15 | CCCCCNC(=O)C[C@@H](c1ccc(O)cc1)[C@H](CC)c1ccc(O)cc1
9.4 | CCCCC(=O)C[C@@H](c1ccc(O)cc1)[C@H](CC)c1ccc(O)cc1
81 | CCCCC(=O)[C@@H](c1ccc(O)cc1)[C@H](CC)c1ccc(O)cc1
